Results taken from ChEMBL document CHEMBL1144859, “Synthesis and evaluation of homodimeric GnRHR antagonists having a rigid bis-propargylated benzene core” (Bioorg Med Chem, 2008).

How the values were obtained:
[1] = target: T1, Gonadotropin-releasing hormone receptor (Homo sapiens) (UniProt P30968); test: Antagonist activity at human recombinant GnRHR expressed in CHOK1 cells assessed as reduction in luminescence signal at 3 uM by luciferase reporter gene assay; type: functional, cell-based; settings: CHO-K1
T1 sequence (whole entry): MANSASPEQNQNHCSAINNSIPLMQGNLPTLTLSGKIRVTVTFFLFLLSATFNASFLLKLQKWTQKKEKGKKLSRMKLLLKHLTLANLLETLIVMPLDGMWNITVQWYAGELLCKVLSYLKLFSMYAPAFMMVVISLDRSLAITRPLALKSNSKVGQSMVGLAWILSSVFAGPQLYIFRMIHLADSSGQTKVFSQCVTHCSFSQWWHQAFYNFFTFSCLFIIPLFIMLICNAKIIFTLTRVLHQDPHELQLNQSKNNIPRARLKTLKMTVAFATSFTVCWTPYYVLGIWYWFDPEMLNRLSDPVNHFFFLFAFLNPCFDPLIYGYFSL
How it was run: (§1)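 CHO-K1 cells stably expressing human GnRHR plus NFAT-luciferase reporter, grown in DMEM/10% FBS with geneticin, harvested and suspended in DMEM with insulin, apo-transferrin and 3% DMSO (7500 cells/well). Compounds (10 μM to 0.3 nM final, half-log) preincubated 30 min, then GnRH 3 nM final (EC80) for 4 h; luciferase substrate added, 1 h at room temperature in the dark; luminescence read.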

[2] = Cytotoxicity against human GnRHR expressing CHO cells assessed as cell viability at 10 uM after 4 hrs; type: cell-based, Cricetulus griseus; settings: chinese hamster, read-out: Activity
How it was run: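 CHO cells with human GnRHR and luciferase reporter, plated in assay medium with or without 10 μM compound, 4 h at 37 °C. Cells were then trypsinised and suspended in PBS, mixed 1:1 with 0.8% trypan blue, and live cells were counted by hemocytometer.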

[3] = target: T2, Gonadotropin-releasing hormone receptor (Homo sapiens, UniProt P30968); test: Displacement of [125I]triptorelin from human GnRHR expressed in CHO cells; type: cell-based
T2 sequence (P30968 whole entry): T1 sequence (whole entry)
How it was run: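 Membranes from CHO cells stably expressing human GnRHR (20 μg protein) in 50 mM Tris-HCl pH 7.4, 2 mM MgCl2, 0.1% BSA, with 30,000 cpm [125I]triptorelin and five competitor concentrations, 45 min at 22 °C. Nonspecific binding was set with 1 μM ganirelix. Samples were filtered on PEI-soaked GF/B and counted by gamma counter.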

[4] = target: T1, Gonadotropin-releasing hormone receptor (Homo sapiens); test: Antagonist activity at human recombinant GnRHR expressed in CHOK1 cells assessed as reduction in luminescence signal at 10 uM by luciferase reporter gene assay; type: functional, cell-based; settings: CHO-K1; how it was run: as §1
[5] = target: T2, Gonadotropin-releasing hormone receptor; test: Antagonist activity at human recombinant GnRHR expressed in CHOK1 cells assessed as reduction in luminescence signal by luciferase reporter gene assay; type: functional, cell-based, CHO-K1; how it was run: as §1

Row | SMILES | Efficacy [1] [%] | Ki [3] [nM] | Efficacy [4] [%] | IC50 [5] [nM] | viability at 4 h, 10 µM [2] [%]
1 | CCNC(=O)Nc1ccc(-c2nc3n(Cc4c(F)cccc4F)cc(C(=O)OCC)c(=O)n3c2CN(CC(=O)NCCCC(=O)NCC#Cc2ccc(C#CCNC(=O)CCCNC(=O)CN(Cc3ccccc3)Cc3c(-c4ccc(NC(=O)NCC)cc4)nc4n(Cc5c(F)cccc5F)cc(C(=O)OCC)c(=O)n34)cc2)Cc2ccccc2)cc1 | 68 | 600 | 85 |  | 95
2 | CCNC(=O)Nc1ccc(-c2nc3n(Cc4c(F)cccc4F)cc(C(=O)OCC)c(=O)n3c2CN(CC(=O)NCCCCCC(=O)NCC#Cc2cccc(C#CCNC(=O)CCCCCNC(=O)CN(Cc3ccccc3)Cc3c(-c4ccc(NC(=O)NCC)cc4)nc4n(Cc5c(F)cccc5F)cc(C(=O)OCC)c(=O)n34)c2)Cc2ccccc2)cc1 | 44 | 930 | 58 |  | 
3 | CCNC(=O)Nc1ccc(-c2nc3n(Cc4c(F)cccc4F)cc(C(=O)OCC)c(=O)n3c2CN(CC(=O)NCCCCCC(=O)NCC#Cc2ccc(C#CCNC(=O)CCCCCNC(=O)CN(Cc3ccccc3)Cc3c(-c4ccc(NC(=O)NCC)cc4)nc4n(Cc5c(F)cccc5F)cc(C(=O)OCC)c(=O)n34)cc2)Cc2ccccc2)cc1 | 54 | 620 | 67 |  | 
4 | CCNC(=O)Nc1ccc(-c2nc3n(Cc4c(F)cccc4F)cc(C(=O)OCC)c(=O)n3c2CN(CC(=O)N[C@@H](C)C(=O)NCC#Cc2cccc(C#CCNC(=O)[C@H](C)NC(=O)CN(Cc3ccccc3)Cc3c(-c4ccc(NC(=O)NCC)cc4)nc4n(Cc5c(F)cccc5F)cc(C(=O)OCC)c(=O)n34)c2)Cc2ccccc2)cc1 | 18 | 5300 | 14 |  | 
5 | CCNC(=O)Nc1ccc(-c2nc3n(Cc4c(F)cccc4F)cc(C(=O)OCC)c(=O)n3c2CN(CC(=O)NCCCC(=O)NCC#Cc2cccc(C#CCNC(=O)CCCNC(=O)CN(Cc3ccccc3)Cc3c(-c4ccc(NC(=O)NCC)cc4)nc4n(Cc5c(F)cccc5F)cc(C(=O)OCC)c(=O)n34)c2)Cc2ccccc2)cc1 | 40 | 820 | 57 |  | 
6 | CCNC(=O)Nc1ccc(-c2nc3n(Cc4c(F)cccc4F)cc(C(=O)OCC)c(=O)n3c2CN(CC(=O)N[C@H](C(=O)NCC#Cc2ccccc2)C(C)C)Cc2ccccc2)cc1 | 64 | 770 | 60 | 520 | 
7 | CCNC(=O)Nc1ccc(-c2nc3n(Cc4c(F)cccc4F)cc(C(=O)OCC)c(=O)n3c2CN(CC(=O)N2CCC[C@H]2C(=O)NCC#Cc2cccc(C#CCNC(=O)[C@@H]3CCCN3C(=O)CN(Cc3ccccc3)Cc3c(-c4ccc(NC(=O)NCC)cc4)nc4n(Cc5c(F)cccc5F)cc(C(=O)OCC)c(=O)n34)c2)Cc2ccccc2)cc1 | 31 | 930 | 67 |  | 
8 | CCNC(=O)Nc1ccc(-c2nc3n(Cc4c(F)cccc4F)cc(C(=O)OCC)c(=O)n3c2CN(CC(=O)N2CCC[C@H]2C(=O)NCC#Cc2ccc(C#CCNC(=O)[C@@H]3CCCN3C(=O)CN(Cc3ccccc3)Cc3c(-c4ccc(NC(=O)NCC)cc4)nc4n(Cc5c(F)cccc5F)cc(C(=O)OCC)c(=O)n34)cc2)Cc2ccccc2)cc1 | 46 | 740 | 65 |  | 
9 | CCNC(=O)Nc1ccc(-c2nc3n(Cc4c(F)cccc4F)cc(C(=O)OCC)c(=O)n3c2CN(CC(=O)NCC(=O)NCC#Cc2cccc(C#CCNC(=O)CNC(=O)CN(Cc3ccccc3)Cc3c(-c4ccc(NC(=O)NCC)cc4)nc4n(Cc5c(F)cccc5F)cc(C(=O)OCC)c(=O)n34)c2)Cc2ccccc2)cc1 | 20 | 1100 | 9 |  | 
10 | CCNC(=O)Nc1ccc(-c2nc3n(Cc4c(F)cccc4F)cc(C(=O)OCC)c(=O)n3c2CN(CC(=O)N[C@H](C(=O)NCC#Cc2cccc(C#CCNC(=O)[C@@H](NC(=O)CN(Cc3ccccc3)Cc3c(-c4ccc(NC(=O)NCC)cc4)nc4n(Cc5c(F)cccc5F)cc(C(=O)OCC)c(=O)n34)C(C)C)c2)C(C)C)Cc2ccccc2)cc1 | 28 | 2200 | 43 |  | 
11 | CCNC(=O)Nc1ccc(-c2nc3n(Cc4c(F)cccc4F)cc(C(=O)OCC)c(=O)n3c2CN(CC(=O)NCCCC(=O)NCC#Cc2ccccc2)Cc2ccccc2)cc1 | 97 | 580 | 96 | 680 | 95
12 | CCNC(=O)Nc1ccc(-c2nc3n(Cc4c(F)cccc4F)cc(C(=O)OCC)c(=O)n3c2CN(CC(=O)N[C@H](C(=O)NCC#Cc2ccc(C#CCNC(=O)[C@@H](NC(=O)CN(Cc3ccccc3)Cc3c(-c4ccc(NC(=O)NCC)cc4)nc4n(Cc5c(F)cccc5F)cc(C(=O)OCC)c(=O)n34)C(C)C)cc2)C(C)C)Cc2ccccc2)cc1 | 31 | 720 | 34 |  | 
13 | CCNC(=O)Nc1ccc(-c2nc3n(Cc4c(F)cccc4F)cc(C(=O)OCC)c(=O)n3c2CN(CC(=O)N[C@@H](C)C(=O)NCC#Cc2ccccc2)Cc2ccccc2)cc1 | 63 | 1600 | 61 | 1100 | 

Stronger by Ki [3], values ahead:

Row | Efficacy [1] [%] | Ki [3] [nM] | Efficacy [4] [%] | IC50 [5] [nM] | SMILES | viability at 4 h, 10 µM [2] [%]
14 | 42 | 480 | 52 |  | CCNC(=O)Nc1ccc(-c2nc3n(Cc4c(F)cccc4F)cc(C(=O)OCC)c(=O)n3c2CN(CC(=O)N[C@@H](C)C(=O)NCC#Cc2ccc(C#CCNC(=O)[C@H](C)NC(=O)CN(Cc3ccccc3)Cc3c(-c4ccc(NC(=O)NCC)cc4)nc4n(Cc5c(F)cccc5F)cc(C(=O)OCC)c(=O)n34)cc2)Cc2ccccc2)cc1 | 
15 | 87 | 260 | 89 | 560 | CCNC(=O)Nc1ccc(-c2nc3n(Cc4c(F)cccc4F)cc(C(=O)OCC)c(=O)n3c2CN(CC(=O)N2CCC[C@H]2C(=O)NCC#Cc2ccccc2)Cc2ccccc2)cc1 | 
16 | 83 | 140 | 82 | 460 | CCNC(=O)Nc1ccc(-c2nc3n(Cc4c(F)cccc4F)cc(C(=O)OCC)c(=O)n3c2CN(CC(=O)N2CCC(C(=O)NCC#Cc3ccccc3)CC2)Cc2ccccc2)cc1 | 
17 | 97 | 380 | 99 | 440 | CCNC(=O)Nc1ccc(-c2nc3n(Cc4c(F)cccc4F)cc(C(=O)OCC)c(=O)n3c2CN(CC(=O)NCCCCCC(=O)NCC#Cc2ccccc2)Cc2ccccc2)cc1 | 
18 | 92 | 170 | 95 | 460 | CCNC(=O)Nc1ccc(-c2nc3n(Cc4c(F)cccc4F)cc(C(=O)OCC)c(=O)n3c2CN(CC(=O)NCC(=O)NCC#Cc2ccccc2)Cc2ccccc2)cc1 | 
19 | 68 | 400 | 86 |  | CCNC(=O)Nc1ccc(-c2nc3n(Cc4c(F)cccc4F)cc(C(=O)OCC)c(=O)n3c2CN(CC(=O)N2CCC(C(=O)NCC#Cc3cccc(C#CCNC(=O)C4CCN(C(=O)CN(Cc5ccccc5)Cc5c(-c6ccc(NC(=O)NCC)cc6)nc6n(Cc7c(F)cccc7F)cc(C(=O)OCC)c(=O)n56)CC4)c3)CC2)Cc2ccccc2)cc1 | 
20 | 35 | 510 | 48 |  | CCNC(=O)Nc1ccc(-c2nc3n(Cc4c(F)cccc4F)cc(C(=O)OCC)c(=O)n3c2CN(CC(=O)N2CCC(C(=O)NCC#Cc3ccc(C#CCNC(=O)C4CCN(C(=O)CN(Cc5ccccc5)Cc5c(-c6ccc(NC(=O)NCC)cc6)nc6n(Cc7c(F)cccc7F)cc(C(=O)OCC)c(=O)n56)CC4)cc3)CC2)Cc2ccccc2)cc1 | 
21 | 34 | 530 | 59 |  | CCNC(=O)Nc1ccc(-c2nc3n(Cc4c(F)cccc4F)cc(C(=O)OCC)c(=O)n3c2CN(CC(=O)NCC(=O)NCC#Cc2ccc(C#CCNC(=O)CNC(=O)CN(Cc3ccccc3)Cc3c(-c4ccc(NC(=O)NCC)cc4)nc4n(Cc5c(F)cccc5F)cc(C(=O)OCC)c(=O)n34)cc2)Cc2ccccc2)cc1 | 
